Bioassay records (PubChem BioAssay)
Hits are enriched below; roughly 9.6% of the tested compounds scored in any of these assays.
bCat nuc transl: modulators of beta-catenin nuclear translocation; HeLa beta-catenin nuclear translocation, immunofluorescence imaging; nuclear translocation activity, % at 5 µM; 190,000 compounds, 0.3% hits; AID 1665;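 active means nuclear translocation activity above 50% at 5 µM, with a well cell count of 50 or more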;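 further: per-cell ratio of nuclear to cytoplasmic median beta-catenin stain intensity; plate controls were DMSO negative control for no effect and GSK-3 inhibitor IX positive control for full effect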
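Test system: human HeLa cells, endogenous beta-catenin. Times: 24 h compound exposure, 37°C. Measured by: beta-catenin immunofluorescence imaging with DAPI.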
BaF3 tox: counter-screen for JAK2V617F inhibitors: parental Ba/F3 viability inhibitors | AID 1486 | 220,000 compounds, 1.1% hits | CellTiter-Glo ATP luminescence | inhibition, % at 5.6 µM;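 active means inhibition above a per-campaign cutoff, the mean inhibition of all tested compounds plus 3 SD, cut at about 27% in these data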;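 further: 0% = DMSO wells and 100% = JAK Inhibitor I control wells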
Ba/F3 V617F tox: reduce viability of Ba/F3 cells dependent on JAK2V617F | 220,000 compounds, 1.1% hits | inhibition, % at 5.6 µM | Ba/F3 EpoR-JAK2V617F viability, ATP luminescence;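 active means inhibition above the campaign mean plus 3 SD over all tested compounds, cut at about 24% in these data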;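 further: cytokine-independent growth of Ba/F3 cells driven by EpoR plus mutant JAK2; 0% = DMSO-treated cells and 100% = JAK inhibitor I control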
APP 5UTR inh: APP translation inhibition | 190,000 compounds, 0.82% hits | inhibition, % at 2 µM | AID 1285 | SH-SY5Y APP 5'UTR-luciferase reporter, luminescence;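 active means inhibition above a set limit, derived from the sample mean plus 3 SD, cut at about 45% in these data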
MT stabilizer: stabilizes microtubules in HeLa cells | HeLa tubulin immunostaining HCS, 24 h; share of cells brighter than vehicle mean+2SD | % tubulin-high responders, % at 10 µM | 200,000 compounds, 0.83% hits;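 active means plate Z-score above 3 for both tubulin-high and condensed-nucleus cell shares, with cell loss under 80%, at 10 µM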;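 further: anti alpha tubulin signal scored within the nucleus-defined area of each cell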
L major viab: Leishmania major promastigote growth inhibition; Leishmania major promastigotes, resazurin fluorescence viability; inhibition, % at 10 µM; 200,000 compounds, 9% hits; in the data active means inhibition above about 50%;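 further: promastigotes grown with compound for 44 hours at 28 °C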
* marks the source's active call; other numbers are inactive results; x = not tested or not shown.

SMILES | bCat nuc transl | BaF3 tox | Ba/F3 V617F tox | APP 5UTR inh | MT stabilizer | L major viab
Cc1ccccc1-n1c(SCC(=O)N/N=C/c2sccc2C)nc2ccccc2c1=O | 0.5 | 3.9 | -0.9 | 16.9 | 14.2* | 86.2*
O=c1[nH]c(CN2CCN(c3ccccc3O)CC2)nc2scc(-c3ccccc3Cl)c12 | -0.4 | 1.6 | 3.8 | x | x | x
COc1cc(CC(NC(C)=O)C(=O)NC2CCN(c3c(Cc4ccccc4)c(C)nc4ncnn34)CC2)cc(OC)c1 (stereo not drawn) | -1.8 | 3.2 | 0.5 | 7.0 | 3.3 | -7.3
Cc1ccccc1Nc1nc(NCc2ccco2)c2ccccc2n1 | 1.8 | 6.8 | 7.6 | -6.5 | 3.4 | 100.5*
Nc1c(C(=O)NCCN2CCOCC2)c2nc3ccccc3nc2n1CCc1ccccc1 | -2.0 | 1.0 | -3.5 | 14.0 | 2.4 | 69.6*
CN(C)c1ccc(NC(=O)CCCc2ccccc2)cc1 | x | 4.5 | -1.2 | -150.3 | 10.9 | 76.5*
O=C(CSc1nnc(-c2c[nH]c3ccccc23)o1)N(Cc1ccccc1)c1ccc(F)cc1 | -0.8 | 3.1 | 0.5 | -10.1 | 2.0 | 64.3*
O=C(COC(=O)c1ccc(Cl)c(S(=O)(=O)N2CCCCC2)c1)NCc1ccco1 | -0.4 | 13.6 | 2.9 | 8.3 | 2.8 | 0.5
CCC(=O)N1CCN(c2ccccc2NC(=O)COc2ccccc2Cl)CC1 | x | 9.5 | 7.4 | -4.6 | 3.0 | 22.6
O=C(Nc1ccc([N+](=O)[O-])cc1)c1cn(-c2ccccc2)nc1-c1cc2ccccc2o1 | x | 5.8 | 0.3 | 20.2 | 3.9 | 55.5*
COC(=O)c1c(C)oc(C)c1S(=O)(=O)NC(c1ccccc1)c1ccccc1 | 0.4 | -0.6 | -1.4 | x | x | x
CC(=O)c1cccc(CN2CCCC(CCC(=O)NCc3ccccc3F)C2)c1 (stereo not drawn) | -0.1 | 1.6 | 1.3 | -1.4 | 3.8 | 91.5*
Cc1ccc(CNC(=O)COc2ccccc2-c2ccccc2)cc1 | -1.3 | 1.2 | -4.0 | 8.2 | 2.6 | 69.6*
C/C(=N\NC(=O)c1cc(-c2ccncc2)nc2ccccc12)c1ccc(N2CCOCC2)cc1 | 5.5 | 8.3 | -0.1 | 23.5 | 3.5 | 96.9*
COc1cnc(-c2ccccn2)nc1Oc1cccc(Cl)c1 | x | 1.8 | -3.4 | x | 1.9 | 100.3*
O=S(=O)(c1cccc(F)c1)N1CCCN(c2ccc(C(F)(F)F)cn2)CC1 | 0.6 | 2.4 | -3.2 | x | x | x
Cc1ccccc1CNCc1cccnc1 | -0.8 | 3.9 | 4.9 | 13.8 | 1.9 | 40.5
O=S(=O)(c1ccc2c(c1)OCCO2)N1CCC(n2cnc3cc(F)ccc32)CC1 | 3.7 | 4.6 | 4.3 | 4.2 | 2.6 | 68.7*
CC[n+]1c(/C=C(\C)SC)sc2ccccc21 | x | 1.1 | -1.7 | -4.5 | 1.3 | 65.0*
O=C1CCCC2=C1Sc1ccccc1N2 | 0.6 | -0.7 | -1.5 | x | x | x
CCCCOc1ccc(C(=O)CCN2CCCCC2)cc1 | x | 5.6 | -3.1 | 5.6 | 3.6 | 92.4*
CCC(CC)C(=O)N(CCc1ccc(OC)cc1)Cc1nc2ccccc2c(=O)[nH]1 | x | 3.9 | 0.8 | -2.2 | 2.1 | 100.2*
COc1ccc(C2C(C#N)=C(N)Oc3c2ccc2cccnc32)cc1OC (stereo not drawn) | 60.9* | 76.3* | 77.7* | 92.3* | 16.2* | 5.2
COC(=O)N/N=C/c1ccc(-c2cccc(Cl)c2)o1 | 1.0 | 8.0 | 1.0 | 3.2 | 2.5 | 61.1*
CC(=O)Nc1ccc(S(=O)(=O)N(C)c2ccccc2)cc1 | 3.2 | -0.9 | -1.4 | -11.4 | 3.3 | 0.7
SMILES | bCat nuc transl | BaF3 tox | Ba/F3 V617F tox | APP 5UTR inh | MT stabilizer | L major viab
Cc1cc(NC(=O)CSc2nnc(-c3ccncc3)n2C)n(-c2ccccc2)n1 | -1.0 | 0.1 | -2.8 | x | x | x
O=S(=O)(NC1CCN(Cc2ccccc2)CC1)c1ccc2ccccc2c1 | -3.0 | 9.4 | 0.1 | -19.0 | 4.8 | 88.9*
O=C(c1ccc(Cl)cc1)C1CCCN(Cc2ccc(Oc3ncccn3)cc2)C1 (stereo not drawn) | 0.4 | 6.7 | -0.7 | -1.2 | 3.4 | 86.2*
Cc1cc2nc(CCN(C(=S)NCC3CCCO3)C3CCCC3)[nH]c2cc1C (stereo not drawn) | -3.0 | 1.8 | -3.7 | 6.5 | 2.4 | 22.6
Cc1ccccc1C(=O)/C=C1/c2ccccc2CC(C)(C)N1C | x | 2.6 | 2.8 | -10.7 | 3.3 | 27.9
COc1ccc(-n2nnc3c(SCC(=O)NCC4CCCO4)ncnc32)cc1 (stereo not drawn) | -2.0 | 2.8 | 7.0 | -10.5 | 2.7 | 74.6*
COc1ccc(S(=O)(=O)NCC2CCCN(Cc3ccc(C)o3)C2)cc1 (stereo not drawn) | -3.0 | 2.9 | -1.9 | 3.8 | 1.7 | 20.8
CCN(CC)C(=O)C(=O)N/N=C/c1cccc(Br)c1 | x | 11.0 | 5.0 | -1.8 | 1.5 | 3.0
CCOC(=O)C1(CCOC)CCN(C(=O)c2sccc2C)CC1 | -1.3 | 2.3 | -2.8 | -6.5 | 1.7 | -4.5
CCOC(=O)C1CCCN(Cc2ccccc2C)C1 (stereo not drawn) | 0.8 | 8.2 | -1.7 | -0.1 | 4.4 | -6.0
c1ccc(-c2cc3c(ccc4nonc43)nn2)cc1 | -7.0 | 1.2 | -2.6 | -0.1 | 4.2 | 2.2
O=C1NCCCC1C(=O)N1CCN(C(c2ccccc2)c2ccccc2)CC1 (stereo not drawn) | -4.0 | 2.5 | -1.5 | 50.1* | 5.3 | -5.5
Cc1cc(N/N=C/c2cccc(F)c2)nc(NCc2ccccc2)n1 | -1.1 | -3.8 | -3.4 | x | x | x
O=C(CCC(=O)OCC(=O)c1ccc([N+](=O)[O-])cc1)NC1CCCCC1 | x | 4.3 | -5.6 | -6.4 | 3.8 | 76.5*
Cc1c(C(=O)NCC2COc3ccccc3O2)oc2ccc(S(=O)(=O)N(C)C3CCCCC3)cc12 (stereo not drawn) | -0.3 | 5.1 | -2.2 | -1.6 | 0.8 | 53.3*
CS(=O)(=O)N1CCN(c2ccc(NC(=O)C(c3ccccc3)c3ccccc3)cc2)CC1 | 1.1 | -1.0 | -5.2 | 13.6 | 3.7 | 6.6
N#Cc1cc(Cl)c(N2CCOCC2)cc1C#N | 2.8 | 2.8 | 1.6 | 2.3 | 1.5 | -2.8
Cc1ccc(NC2=NC3(CCCC3)N=C(N)N2)c(C)c1 | -1.1 | 10.4 | 4.3 | -14.3 | 24.6* | -3.4
CCN1CCN(S(=O)(=O)c2ccc(OC)c(Br)c2)CC1 | -0.9 | 4.2 | -3.8 | -3.4 | 3.0 | 84.3*
